{
  "source": "ChEMBL document CHEMBL1147085",
  "about": "“Metabolism and pharmacokinetics of a novel Src kinase inhibitor TG100435 ([7-(2,6-dichloro-phenyl)-5-methyl-benzo[1,2,4]triazin-3-yl]-[4-(2-pyrrolidin-1-yl-ethoxy)-phenyl]-amine) and its active N-oxide metabolite TG100855 …” (Drug Metab Dispos, 2007)",
  "key": {"[1]": {"experiment": "AUC (0 to last) in Sprague-Dawley rat at 25 mg/kg, po", "type": "ADME, organism-based", "parameters": "time 0 - last, dose 25 mg/kg, route oral", "conditions": "plasma"}, "[2]": {"experiment": "AUC (0 to infinity) in BALB/c mouse at 40 mg/kg, po", "type": "ADME, organism-based", "parameters": "time infinity, dose 40 mg/kg, route oral", "conditions": "plasma", "summary_of_the_method": "(§1)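 Male BALB/c mice (~25 g); fasted overnight for single p.o. dosing, not fasted for i.v. or i.p. dosing. Composite blood sampling, n=3 per time point: 5, 15, 30 min, 1, 3, 6, 24, 48 hr after i.v. dose; 0.5, 1, 3, 5, 8, 24, 30, 48 hr after p.o. or i.p. dose. Heparinized plasma, both parent and N-oxide measured by LC/MS/MS (MRM 494.2/98.1 and 510.2/98.1); non-compartmental analysis, AUC by linear trapezoidal rule.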"}, "[3]": {"experiment": "AUC (0 to infinity) in Sprague-Dawley rat at 5 mg/kg, iv", "type": "ADME, organism-based", "parameters": "time infinity, dose 5 mg/kg, route intravenous", "conditions": "plasma"}, "[4]": {"experiment": "Clearance in Sprague-Dawley rat at 5 mg/kg, iv", "type": "ADME, organism-based", "parameters": "dose 5 mg/kg, route intravenous", "conditions": "in vivo"}, "[5]": {"experiment": "Clearance in Sprague-Dawley rat at 5 mg/kg, ip", "type": "ADME, organism-based", "parameters": "dose 5 mg/kg, route intraperitoneal", "conditions": "in vivo"}, "Rattus norvegicus [6]": {"test_system": "Rattus norvegicus", "experiment": "AUC (0 to infinity) in Sprague-Dawley rat assessed as AUC of ([7-(2,6-Dichloro-phenyl)-5-methyl-benzo[1,2,4]triazin-3-yl]-[4-(2-pyrrolidin-1-yl-ethoxy)-phenyl]-amine) at 5 mg/kg, ip", "type": "ADME, organism-based, Plasma", "parameters": "time infinity, dose 5 mg/kg, route intraperitoneal", "conditions": "in vivo"}, "[7]": {"experiment": "Half life in BALB/c mouse at 5 mg/kg, iv", "type": "ADME, organism-based", "parameters": "dose 5 mg/kg, route intravenous", "conditions": "in vivo", "summary_of_the_method": "as §1"}, "[8]": {"experiment": "Cmax in Sprague-Dawley rat at 25 mg/kg, po", "type": "ADME, organism-based", "parameters": "dose 25 mg/kg, route oral", "conditions": "in vivo"}, "Ephrin type-B receptor 4": {"biological_target": "T1, Ephrin type-B receptor 4 (Homo sapiens, UniProt P54760)", "T1 sequence (P54760 whole entry)": "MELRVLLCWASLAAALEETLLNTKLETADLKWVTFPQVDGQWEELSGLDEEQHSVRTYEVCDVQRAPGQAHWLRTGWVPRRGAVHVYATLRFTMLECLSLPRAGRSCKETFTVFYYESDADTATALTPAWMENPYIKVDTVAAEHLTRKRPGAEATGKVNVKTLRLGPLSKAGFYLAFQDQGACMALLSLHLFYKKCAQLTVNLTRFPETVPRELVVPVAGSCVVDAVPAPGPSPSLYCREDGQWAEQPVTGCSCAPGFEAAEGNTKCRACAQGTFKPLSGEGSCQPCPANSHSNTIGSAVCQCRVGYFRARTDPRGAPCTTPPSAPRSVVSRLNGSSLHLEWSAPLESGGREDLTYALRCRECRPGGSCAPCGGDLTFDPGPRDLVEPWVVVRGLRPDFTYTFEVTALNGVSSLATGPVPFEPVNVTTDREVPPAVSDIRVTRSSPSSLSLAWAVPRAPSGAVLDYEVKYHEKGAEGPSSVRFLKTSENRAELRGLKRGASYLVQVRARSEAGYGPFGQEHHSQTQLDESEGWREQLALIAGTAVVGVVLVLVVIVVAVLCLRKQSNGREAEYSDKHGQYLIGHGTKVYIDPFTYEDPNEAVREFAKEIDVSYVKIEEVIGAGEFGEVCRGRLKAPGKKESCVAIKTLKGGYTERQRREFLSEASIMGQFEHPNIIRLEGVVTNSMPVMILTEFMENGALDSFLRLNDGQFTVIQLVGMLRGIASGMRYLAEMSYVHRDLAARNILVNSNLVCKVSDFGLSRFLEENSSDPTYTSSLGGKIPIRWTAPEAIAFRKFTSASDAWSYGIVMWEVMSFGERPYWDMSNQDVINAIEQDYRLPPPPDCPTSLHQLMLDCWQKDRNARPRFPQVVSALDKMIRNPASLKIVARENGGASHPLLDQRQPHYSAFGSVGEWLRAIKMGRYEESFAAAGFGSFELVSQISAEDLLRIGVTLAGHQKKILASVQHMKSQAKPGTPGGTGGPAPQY", "experiment": "Inhibition of EphB4 by luminescence based kinase assay"}, "Mus musculus [9]": {"test_system": "Mus musculus", "experiment": "Bioavailability in BALB/c mouse assessed as bioavailability of ([7-(2,6-Dichloro-phenyl)-5-methyl-benzo[1,2,4]triazin-3-yl]-[4-(2-pyrrolidin-1-yl-ethoxy)-phenyl]-amine) at 25 mg/kg, po", "conditions": "in vivo"}, "[10]": {"experiment": "AUC (0 to infinity) in Sprague-Dawley rat at 5 mg/kg, ip", "type": "ADME, organism-based", "parameters": "time infinity, dose 5 mg/kg, route intraperitoneal", "conditions": "plasma"}, "[11]": {"experiment": "Bioavailability in BALB/c mouse at 25 mg/kg, po", "type": "ADME, organism-based", "conditions": "in vivo"}, "[12]": {"biological_target": "Tyrosine-protein kinase Lck (Homo sapiens, UniProt P06239)", "sequence (P06239 whole entry)": "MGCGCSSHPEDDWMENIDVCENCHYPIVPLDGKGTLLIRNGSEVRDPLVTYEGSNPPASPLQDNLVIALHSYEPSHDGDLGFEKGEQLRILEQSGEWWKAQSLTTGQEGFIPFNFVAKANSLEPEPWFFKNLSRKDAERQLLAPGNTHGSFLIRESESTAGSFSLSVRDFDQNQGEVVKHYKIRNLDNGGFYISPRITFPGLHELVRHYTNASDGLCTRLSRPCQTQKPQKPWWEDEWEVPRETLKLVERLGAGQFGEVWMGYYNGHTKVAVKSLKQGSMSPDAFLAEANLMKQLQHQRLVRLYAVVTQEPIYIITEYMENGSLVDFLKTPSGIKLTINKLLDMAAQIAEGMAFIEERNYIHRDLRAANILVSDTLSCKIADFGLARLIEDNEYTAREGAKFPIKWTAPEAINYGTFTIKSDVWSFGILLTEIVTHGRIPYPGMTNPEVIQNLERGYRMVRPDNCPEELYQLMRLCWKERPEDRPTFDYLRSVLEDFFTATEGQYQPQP", "experiment": "Inhibition of Lck by luminescence based kinase assay"}, "Mus musculus [13]": {"test_system": "Mus musculus", "experiment": "Tmax in BALB/c mouse assessed as Tmax of ([7-(2,6-Dichloro-phenyl)-5-methyl-benzo[1,2,4]triazin-3-yl]-[4-(2-pyrrolidin-1-yl-ethoxy)-phenyl]-amine) at 25 mg/kg, po", "conditions": "in vivo"}, "Rattus norvegicus [14]": {"test_system": "Rattus norvegicus", "experiment": "AUC (0 to infinity) in Sprague-Dawley rat assessed as AUC of ([7-(2,6-Dichloro-phenyl)-5-methyl-benzo[1,2,4]triazin-3-yl]-[4-(2-pyrrolidin-1-yl-ethoxy)-phenyl]-amine) at 5 mg/kg, iv", "type": "ADME, organism-based, Plasma", "parameters": "time infinity, dose 5 mg/kg, route intravenous", "conditions": "in vivo"}, "Rattus norvegicus [15]": {"test_system": "Rattus norvegicus", "experiment": "Tmax in Sprague-Dawley rat assessed as Tmax of ([7-(2,6-Dichloro-phenyl)-5-methyl-benzo[1,2,4]triazin-3-yl]-[4-(2-pyrrolidin-1-yl-ethoxy)-phenyl]-amine) at 25 mg/kg, po", "conditions": "in vivo"}, "[16]": {"experiment": "Cmax in BALB/c mouse at 25 mg/kg, po", "type": "ADME, organism-based", "parameters": "dose 25 mg/kg, route oral", "conditions": "in vivo", "summary_of_the_method": "as §1"}, "Rattus norvegicus [17]": {"test_system": "Rattus norvegicus", "experiment": "Volume of distribution in Sprague-Dawley rat at 5 mg/kg, ip", "type": "ADME, organism-based", "parameters": "dose 5 mg/kg, route intraperitoneal", "conditions": "in vivo"}, "[18]": {"experiment": "Clearance in BALB/c mouse at 5 mg/kg, ip", "type": "ADME, organism-based", "parameters": "dose 5 mg/kg, route intraperitoneal", "conditions": "in vivo", "summary_of_the_method": "as §1"}, "Mus musculus [19]": {"test_system": "Mus musculus", "experiment": "Volume of distribution in BALB/c mouse at 5 mg/kg, ip", "type": "ADME, organism-based", "parameters": "dose 5 mg/kg, route intraperitoneal", "conditions": "in vivo", "summary_of_the_method": "as §1"}, "[20]": {"experiment": "AUC (0 to infinity) in Sprague-Dawley rat at 25 mg/kg, po", "type": "ADME, organism-based", "parameters": "time infinity, dose 25 mg/kg, route oral", "conditions": "plasma"}, "[21]": {"experiment": "Tmax in BALB/c mouse at 25 mg/kg, po", "type": "ADME, organism-based", "parameters": "dose 25 mg/kg, route oral", "conditions": "in vivo"}, "[22]": {"biological_target": "Tyrosine-protein kinase Lyn (Homo sapiens, UniProt P07948)", "sequence (P07948 whole entry)": "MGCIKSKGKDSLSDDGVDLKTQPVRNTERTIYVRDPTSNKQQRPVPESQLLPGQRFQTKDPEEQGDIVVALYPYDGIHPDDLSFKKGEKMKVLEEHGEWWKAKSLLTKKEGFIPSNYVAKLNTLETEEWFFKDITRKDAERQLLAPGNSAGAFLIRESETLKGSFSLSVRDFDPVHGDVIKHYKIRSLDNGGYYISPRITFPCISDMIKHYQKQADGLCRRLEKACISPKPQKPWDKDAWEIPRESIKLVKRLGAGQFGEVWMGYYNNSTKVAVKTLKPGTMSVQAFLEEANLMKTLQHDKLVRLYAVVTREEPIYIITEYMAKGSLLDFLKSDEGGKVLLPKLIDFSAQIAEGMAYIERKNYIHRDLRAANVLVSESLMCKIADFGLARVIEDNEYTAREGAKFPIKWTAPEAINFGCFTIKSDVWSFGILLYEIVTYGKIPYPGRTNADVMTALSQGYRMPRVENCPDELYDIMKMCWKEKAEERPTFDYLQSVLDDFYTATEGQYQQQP", "experiment": "Inhibition of Lyn by luminescence based kinase assay"}, "Rattus norvegicus [23]": {"test_system": "Rattus norvegicus", "experiment": "Bioavailability in Sprague-Dawley rat assessed as bioavailability of ([7-(2,6-Dichloro-phenyl)-5-methyl-benzo[1,2,4]triazin-3-yl]-[4-(2-pyrrolidin-1-yl-ethoxy)-phenyl]-amine) at 25 mg/kg, po", "conditions": "in vivo"}},
  "data": [
    {"compound": "Cc1cc(-c2c(Cl)cccc2Cl)cc2nnc(Nc3ccc(OCC[N+]4([O-])CCCC4)cc3)nc12", "values": [
      {"measurement": "AUC(0-t)", "setting": "[1]", "result": 467, "unit": "ng·h/mL"},
      {"measurement": "AUC(0-inf)", "setting": "[2]", "result": 13400, "unit": "ng·h/mL"},
      {"measurement": "AUC(0-inf)", "setting": "[3]", "result": 6050, "unit": "ng·h/mL"},
      {"measurement": "clearance", "setting": "[4]", "result": 13.8, "unit": "mL/min/kg"},
      {"measurement": "CL/F", "setting": "[5]", "result": 17, "unit": "mL/min/kg"},
      {"measurement": "AUC", "setting": "Rattus norvegicus [6]", "result": 498, "unit": "ng·h/mL"},
      {"measurement": "half-life", "setting": "[7]", "result": 0.9, "unit": "h"},
      {"measurement": "Cmax", "setting": "[8]", "result": 160, "unit": "ng/mL"},
      {"measurement": "Ki", "setting": "Ephrin type-B receptor 4", "result": 7.27, "unit": "nM"},
      {"measurement": "F", "setting": "Mus musculus [9]", "result": 6.8, "unit": "%"},
      {"measurement": "AUC(0-inf)", "setting": "[10]", "result": 4990, "unit": "ng·h/mL"},
      {"measurement": "bioavailability", "setting": "[11]", "result": 3.5, "unit": "%"},
      {"measurement": "Ki", "setting": "[12]", "result": 11.7, "unit": "nM"},
      {"measurement": "Tmax", "setting": "Mus musculus [13]", "result": 7, "unit": "h"},
      {"measurement": "AUC", "setting": "Rattus norvegicus [14]", "result": 539, "unit": "ng·h/mL"},
      {"measurement": "Tmax", "setting": "Rattus norvegicus [15]", "result": 4, "unit": "h"},
      {"measurement": "Cmax", "setting": "[16]", "result": 171, "unit": "ng/mL"},
      {"measurement": "Vd", "setting": "Rattus norvegicus [17]", "result": 3.3, "unit": "L/kg"},
      {"measurement": "CL/F", "setting": "[18]", "result": 11.6, "unit": "mL/min/kg"},
      {"measurement": "Vd", "setting": "Mus musculus [19]", "result": 2.6, "unit": "L/kg"},
      {"measurement": "AUC(0-inf)", "setting": "[20]", "result": 470, "unit": "ng·h/mL"},
      {"measurement": "Tmax", "setting": "[21]", "result": 1, "unit": "h"},
      {"measurement": "Ki", "setting": "[22]", "result": 4.19, "unit": "nM"},
      {"measurement": "F", "setting": "Rattus norvegicus [23]", "result": 3.1, "unit": "%"}
    ]}
  ]
}
